Converted amounts (≈) assume the structure as drawn.
Experiments:
Format in all cases: cell-based
[1] = Cytotoxicity against human SMMC7721 cells after 48 hrs; conditions: SMMC-7721, 48 h
Procedure, shortened: (§1)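 SRB assay. Exponentially growing cells were seeded at 5 × 10^3 per well and incubated 24 h, then exposed 48 h to 5-6 concentrations per run, with vincristine sulfate as positive control. Extracted dye absorbance was read at 515 nm. Percent survival was calculated against untreated cells set at 100%. Done in triplicate.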

HL-60 = experiment: Cytotoxicity against human HL60 cells after 48 hrs; conditions: HL-60, 48 h; procedure, shortened: as §1
[2] = Cytotoxicity against human L02 cells after 48 hrs; conditions: L02, 48 h; procedure, shortened: as §1

Row | Structure (SMILES) | IC50 [1] | IC50 (HL-60) | IC50 [2]
1 | C=C1C(=O)O[C@H]2[C@H]1[C@@H](OC(=O)C(C)C)C(=O)[C@H](C)CCC[C@](C)(O)[C@@H]2OC(=O)C(C)C [INCASPITOLIDE A] | 97.1 µg/mL (≈ 221 µM) | 11.8 µg/mL (≈ 26.9 µM) | 86.4 µg/mL (≈ 197 µM)
2 | C=C1C(=O)O[C@H]2[C@H]1[C@@H](O)[C@H](OC(=O)CC(C)C)[C@H](C)CCC(=O)[C@](C)(O)[C@@H]2OC(=O)C(C)C | 44.8 µg/mL (≈ 95.6 µM) | 1.7 µg/mL (≈ 3.63 µM) | 23.1 µg/mL (≈ 49.3 µM)
3 | C=C1C(=O)O[C@H]2[C@H]1[C@@H](OC(=O)/C(C)=C\C)C(=O)[C@H](C)CCC[C@](C)(O)[C@@H]2OC(=O)C(C)C | 46.3 µg/mL (≈ 103 µM) | 3.4 µg/mL (≈ 7.55 µM) | 72.4 µg/mL (≈ 161 µM)
4 | CC(=O)OC/C=C(\C)CC/C=C(/CCC[C@H](C)[C@H](O)CC=C(C)C)COC(C)=O | 12.5 µg/mL (≈ 30.6 µM) | 20.2 µg/mL (≈ 49.4 µM) | 31.3 µg/mL (≈ 76.6 µM)
5 | C=C1C(=O)O[C@H]2[C@H]1[C@@H](O)[C@H](OC(=O)CC(C)C)[C@H](C)CCC(=O)[C@](C)(O)[C@@H]2OC(=O)C(C)CC (stereo not given in full) | 29.7 µg/mL (≈ 61.5 µM) | 10.3 µg/mL (≈ 21.3 µM) | 57.5 µg/mL (≈ 119 µM)
6 | C=C1C(=O)O[C@H]2[C@H]1[C@@H](OC(=O)C(C)C)[C@H](O)[C@H](C)CCC(=O)[C@](C)(O)[C@@H]2OC(=O)C(C)C | 33.5 µg/mL (≈ 73.7 µM) | 3.2 µg/mL (≈ 7.04 µM) | 42.3 µg/mL (≈ 93.1 µM)
7 | CC(C)=CC[C@@H](O)[C@@H](C)CCC/C(C)=C/CC/C(C)=C/CO | > 100 µg/mL | 42.4 µg/mL (≈ 137 µM) | > 100 µg/mL
8 | C=C1C(=O)O[C@H]2[C@H]1[C@@H](O)[C@H](OC(=O)C(C)C)[C@H](C)CCC(=O)[C@](C)(O)[C@@H]2OC(=O)C(C)C [INCASPITOLIDE D] | 62.5 µg/mL (≈ 138 µM) | 14.3 µg/mL (≈ 31.5 µM) | 95.7 µg/mL (≈ 211 µM)
9 | CC[C@]1(O)C[C@H]2CN(CCc3c([nH]c4ccccc34)[C@@](C(=O)OC)(c3cc4c(cc3OC)N(C=O)[C@H]3[C@@](O)(C(=O)OC)[C@H](OC(C)=O)[C@]5(CC)C=CCN6CC[C@]43[C@@H]65)C2)C1.O=S(=O)(O)O [VINCRISTINE SULFATE] | 26.7 µg/mL | 11.2 µg/mL | 28.4 µg/mL
10 | CC(=O)OC/C(=C\CC/C(C)=C/CO)CCC[C@H](C)[C@H](O)CC=C(C)C | > 100 µg/mL | > 100 µg/mL | > 100 µg/mL
